Source: PubChem BioAssay
Sampled rows, rich in hits. Any-hit rate of the full collection: about 2.3%.
TRPC4 potent: allosterically enhances the mouse TRPC4 cation channel; Q9QUQ5; HEK293 TRPC4beta/mu-opioid, DAMGO EC20, Fluo-4 Ca2+ flux; stronger effect = higher value; B-score at 10 µM; hit rate 0.42% among 310,000; AID 2227;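 active = B-score of calcium response area above 5 SD of library B-scores, with initial fluorescence ratio within 5 SD of library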
TRPC6 inh: mouse TRPC6 channel inhibition | HEK293-TRPC6, membrane potential dye, ACh-evoked depolarization; stronger effect = lower value | Q61143 | B-score at 10 µM | hit rate 1.1% among 310,000;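 active = B-score under library mean minus 3 SD, initial fluorescence not abnormally high, positive integrated signal ratio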;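 note: B-score derived from integrated fluorescence ratio over the kinetic read; more negative B-score means stronger inhibition of depolarization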
Target sequence (Q61143 whole entry, looked up): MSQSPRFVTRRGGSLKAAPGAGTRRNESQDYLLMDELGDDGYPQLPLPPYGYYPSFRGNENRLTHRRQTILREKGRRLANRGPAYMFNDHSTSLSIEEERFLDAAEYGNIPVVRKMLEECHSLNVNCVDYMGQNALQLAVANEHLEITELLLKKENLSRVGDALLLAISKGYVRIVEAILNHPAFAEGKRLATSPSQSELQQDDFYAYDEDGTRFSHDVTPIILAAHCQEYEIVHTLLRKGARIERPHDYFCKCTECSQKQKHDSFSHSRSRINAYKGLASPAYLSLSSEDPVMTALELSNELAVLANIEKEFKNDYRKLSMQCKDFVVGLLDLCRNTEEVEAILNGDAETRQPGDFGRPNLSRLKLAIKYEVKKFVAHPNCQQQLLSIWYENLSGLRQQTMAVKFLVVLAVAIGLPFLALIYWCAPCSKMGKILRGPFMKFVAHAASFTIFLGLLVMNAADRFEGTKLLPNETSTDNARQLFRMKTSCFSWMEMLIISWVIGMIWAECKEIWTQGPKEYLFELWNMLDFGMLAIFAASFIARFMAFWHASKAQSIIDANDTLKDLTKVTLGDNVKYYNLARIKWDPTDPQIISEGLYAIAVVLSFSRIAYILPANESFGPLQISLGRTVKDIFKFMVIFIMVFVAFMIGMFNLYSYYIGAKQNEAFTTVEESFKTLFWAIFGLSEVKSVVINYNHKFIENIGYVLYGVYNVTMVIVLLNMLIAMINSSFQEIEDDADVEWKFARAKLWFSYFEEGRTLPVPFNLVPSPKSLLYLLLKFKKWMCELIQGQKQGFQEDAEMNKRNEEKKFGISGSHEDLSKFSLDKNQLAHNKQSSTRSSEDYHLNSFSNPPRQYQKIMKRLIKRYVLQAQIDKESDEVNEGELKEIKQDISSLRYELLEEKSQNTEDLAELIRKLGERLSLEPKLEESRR
TRPC6 activator: activates the mouse TRPC6 cation channel; HEK293-TRPC6 membrane potential dye fluorescence; stronger effect = higher value; B-score at 10 µM; hit rate 0.13% among 310,000;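 active = B-score of the integrated fluorescence ratio above library mean plus 3 SD, and starting fluorescence ratio within library mean plus 5 SD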;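 note: higher score means more depolarization so channel activation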
TRPC4 inh: blocks the mouse TRPC4 cation channel; Q9QUQ5; HEK293 TRPC4beta/mu-opioid, DAMGO-evoked Fluo4 calcium flux; stronger effect = lower value; B-score at 10 µM; hit rate 0.39% among 300,000; AID 2247;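 active = B-score over 3 SD under the library average, no early fluorescence shift, positive overall ratio signal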
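Material: HEK293 cells with stable TRPC4beta plus mu-opioid receptor expression / Probe or stimulus: DAMGO in two steps, submaximal then maximal / Compound: single concentration per test compound / Technique: kinetic Fluo4 fluorescence imaging of calcium influx / Read-out: per-well B score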
TRPC4 agonist: activators of mouse TRPC4 channel. Q9QUQ5. HEK293 TRPC4beta/mu-opioid, Fluo4 calcium fluorescence; stronger effect = higher value. B-score at 10 µM. hit rate 0.49% among 310,000. AID 2237;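 active = B-score above 5 SD of library B-scores, and initial fluorescence ratio not above library mean plus 5 SD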;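 note: positive B-score marks a calcium rise read as TRPC4 activation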
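Assay system – TRPC4beta and mu-opioid receptor HEK293 stable cells · Measured by – Fluo4 fluorescence, kinetic · Schedule – dye loading 45 min room temperature, 110 s kinetic read · Read-out – B-scored integrated calcium fluorescence ratio · Controls – buffer and maximal DAMGO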
TRPC4 spec 2: second selectivity test of TRPC6 inhibitors: effect on mouse TRPC4 | shares compounds with TRPC6 inh | HEK293 TRPC4/MOR, membrane potential dye fluorescence; channel activated by saturating DAMGO dose | inhibition, % at 10 µM | hit rate 42% among 920;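 active = compounds whose fluorescence signal differed from control wells by over 3 SD, either direction, in both duplicate plates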
TRPC4 spec: mouse TRPC4 off-target activity of TRPC6 inhibitors; HEK293 TRPC4/mu-opioid, membrane potential fluorescence; hit rate 61% among 920; activity change, negative = inhibition, % at 10 µM; shares compounds with TRPC6 inh; AID 2777;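 active = rise or fall in signal beyond 3 SD of buffer-only wells in both replicate plates, either sign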;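 note: integrated kinetic ratio of fluorescence range over baseline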
HEK293 MPD ctr 2-1: second check of TRPC6 inhibitor effects in parental HEK293 cells | hit rate 31% among 920 | signal change vs control, % at 10 µM | AID 2779 | parental HEK293 membrane potential dye fluorescence; maximal acetylcholine challenge after compound addition | shares compounds with TRPC6 inh;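 active = membrane potential signal moving either way by over 3 SD of the maximum-effect control, in both duplicate plates, meaning non-specific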
HEK293 MPD ctr-1: counter-screen for TRPC6 inhibitors: effect in parental HEK293 cells. hit rate 60% among 920. membrane potential signal change, % at 10 µM. shares compounds with TRPC6 inh. parental HEK293 membrane potential dye fluorescence;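 active = membrane potential signal shifting up or down by more than 3 SD of buffer-only wells, on both duplicate plates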
HEK293 MPD ctr-2: checks TRPC6 modulator effects in parental HEK293 cells; membrane potential signal change, % at 10 µM; shares compounds with TRPC6 inh; membrane potential dye fluorescence; hit rate 51% among 2,400; AID 488924;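 active = membrane potential signal moves up or down beyond 5 SD from buffer-only wells, on both duplicate plates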
HEK293 MPD ctr 2-2: second counter-screen for TRPC6 modulators: effect in parental HEK293 cells; shares compounds with TRPC6 inh; membrane potential dye fluorescence; after compound, maximal acetylcholine stimulation; inhibition, % at 10 µM; hit rate 14% among 2,400; AID 488926;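 active = membrane potential signal drops by more than 5 SD from the mean control signal, in both duplicate plates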
TRPC4 ctr mod: tests whether TRPC6 modulators also affect mouse TRPC4 | shares compounds with TRPC6 inh | HEK293 TRPC4/mu-opioid, membrane potential fluorescence | percent change from control (negative = decrease, positive = increase), % at 10 µM | hit rate 69% among 2,400;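 active = membrane potential signal moved up or down beyond 5 SD of buffer control wells, in both duplicate plates, actives on both sides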
TRPC4 ctr inh 2: mouse TRPC4 off-target activity of TRPC6 modulators, second screen. inhibition, % at 10 µM. HEK293 TRPC4/mu-opioid, membrane potential dye fluorescence; stimulated with maximal-effect DAMGO. hit rate 55% among 2,400. shares compounds with TRPC6 inh. AID 488928;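 active = drop in membrane potential signal beyond 5 SD of the control wells in both duplicate plates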;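 note: TRPC4 counter screen for TRPC6 hits run under conditions tuned for TRPC6 not TRPC4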
TRPC6 inh conf: mouse TRPC6 inhibitor confirmation | HEK293-TRPC6, membrane potential dye, ACh-evoked depolarization | inhibition, % at 10 µM | hit rate 43% among 3,300 | shares compounds with TRPC6 inh;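 active = fluorescence ratio falls more than 5 SD below the full-stimulation control mean, in both duplicate runs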;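 note: integrated fluorescence ratio of peak minus minimum over baseline after agonist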
TRPC6 act confirm: mouse TRPC6 activator confirmation; hit rate 11% among 2,800; AID 488961; shares compounds with TRPC6 inh; HEK293-TRPC6 membrane potential dye fluorescence, FDSS; activation, % at 10 µM;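 active = ratio signal rise beyond 5 SD above unstimulated control wells' mean, seen in both duplicate runs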
Of the large screens only hits and unclear results are named; the others gave an inactive call (follow-up assays come after a bar, where shown).

O=C1CCCCc2sc(Br)c([N+](=O)[O-])c2N1	none
CCCCNCC(O)(c1ccc(Cl)cc1)c1ccc(Cl)cc1	TRPC6 inh -5.02 | HEK293 MPD ctr-2 120.5% | HEK293 MPD ctr 2-2 inactive | TRPC4 ctr mod 26.5% | TRPC4 ctr inh 2 47.0% | TRPC6 inh conf inactive
CN(C)CCCN(C(=O)c1ccco1)c1nc2ccc(Br)cc2s1	TRPC6 inh -8.1 | HEK293 MPD ctr-2 -120% | HEK293 MPD ctr 2-2 inactive | TRPC4 ctr mod -34% | TRPC4 ctr inh 2 71% | TRPC6 inh conf inactive | TRPC6 act confirm inactive
CN(C)C=Nc1ncc2c3ccccc3n(CCN(C)C)c2c1C#N	TRPC6 inh -7 | TRPC4 spec 2 54% | TRPC4 spec -16% | HEK293 MPD ctr 2-1 inactive | HEK293 MPD ctr-1 -232% | TRPC6 inh conf inactive | TRPC6 act confirm inactive
CCN(CC)CCCOC(=O)C(c1ccccc1)c1ccccc1	TRPC6 inh -7.2 | TRPC4 spec 2 inactive | TRPC4 spec 9.6% | HEK293 MPD ctr 2-1 inactive | HEK293 MPD ctr-1 12% | TRPC6 inh conf 61%
CN1CCN(CCCN(Cc2cccs2)C(=S)Nc2ccc(Cl)cc2)CC1	none
COc1ccc(C(=O)COC(=O)CCNS(=O)(=O)c2ccccc2)cc1Br	none
CCCCN1C(=S)SC(C)(C)C1/[N+]([O-])=C/c1cccnc1 (configuration not stated)	TRPC6 inh -6.6 | TRPC4 spec 2 inactive | TRPC4 spec inactive | HEK293 MPD ctr 2-1 inactive | HEK293 MPD ctr-1 inactive | TRPC6 inh conf 57%
CCCCn1c(=N)n(CC(O)COc2cccc(C)c2)c2ccccc21 (configuration not stated)	TRPC6 inh -6.7 | TRPC4 spec 2 38% | TRPC4 spec 40% | HEK293 MPD ctr 2-1 270% | HEK293 MPD ctr-1 23% | TRPC6 inh conf inactive
COc1ccc(OCc2cc(C(=O)NC(C)Cc3cnccn3)no2)c(Cl)c1 (configuration not stated)	none
Cc1cccc(OCC(=O)NC(=S)Nc2ccc(S(=O)(=O)NC3CCCCC3)cc2)c1	none
Cc1c(CCOC(=O)CC23CC4CC(CC(C4)C2)C3)sc[n+]1Cc1ccccc1	TRPC6 inh -5.27, TRPC4 inh -6 | HEK293 MPD ctr-2 inactive | HEK293 MPD ctr 2-2 inactive | TRPC4 ctr mod inactive | TRPC4 ctr inh 2 39.5% | TRPC6 inh conf 56.0% | TRPC6 act confirm inactive
Cc1ccc(C[n+]2cc(-c3ccc(Cl)cc3)n3c2CCC3)cc1	TRPC6 inh -5.6, TRPC4 inh -7 | HEK293 MPD ctr-2 -96% | HEK293 MPD ctr 2-2 inactive | TRPC4 ctr mod -18% | TRPC4 ctr inh 2 30% | TRPC6 inh conf inactive | TRPC6 act confirm inactive
Cc1ccccc1Nc1c(-c2cccnc2)nc2ccc(Br)cn12	none
CCOC(=O)C1CCN(C(=O)c2cccc(S(=O)(=O)Nc3ccc(C)cc3C)c2)CC1	TRPC6 inh -5.27 | HEK293 MPD ctr-2 inactive | HEK293 MPD ctr 2-2 inactive | TRPC4 ctr mod 12.5% | TRPC4 ctr inh 2 inactive | TRPC6 inh conf 36.5%
CCN(CC)CCn1c2ccccc2c2cnc(N)c(C#N)c21	TRPC6 inh -7.2, TRPC4 inh -6 | TRPC4 spec 2 inactive | TRPC4 spec -12% | HEK293 MPD ctr 2-1 inactive | HEK293 MPD ctr-1 -198% | TRPC6 inh conf inactive | TRPC6 act confirm inactive
Nc1ncc2c(n1)-c1ccccc1CC2	none
O=C(NCCCn1ccnc1)/C(=C\c1ccccc1Cl)NC(=O)c1ccccc1	none
O=C(OCC(=O)N1CCN(c2ccccc2)CC1)c1ccc[n+]([O-])c1	none
CC1Cc2ccccc2N1C(=O)CSc1nnnn1Cc1ccccc1 (configuration not stated)	none
CCOC(=O)C1CCN(C(=O)CCCOc2ccccc2)CC1	none
CCN(CC)CCC(=O)N1c2ccccc2Sc2ccc(Cl)cc21	TRPC6 inh -5.4 | HEK293 MPD ctr-2 216% | HEK293 MPD ctr 2-2 inactive | TRPC4 ctr mod 35% | TRPC4 ctr inh 2 46% | TRPC6 inh conf 78%
Cc1ccc(S(=O)(=O)Nc2c(C)nc3nc[nH]n3c2=O)c(C)c1	none
CCOc1cccc2sc(N(CCN(CC)CC)C(=O)c3cccc(N4C(=O)CCC4=O)c3)nc12	none
Cc1ccc(NS(=O)(=O)c2cc([N+](=O)[O-])ccc2NNC(=S)Nc2cccc(Cl)c2)c(C)c1	none
COn1c(-c2ccc(C)cc2)nc2ncccc21	none
CCn1c(=NC(=O)CSC(C)=O)sc2cc(OC)ccc21	TRPC6 activator 16.6 | HEK293 MPD ctr-2 inactive | HEK293 MPD ctr 2-2 inactive | TRPC4 ctr mod 9.0% | TRPC4 ctr inh 2 inactive | TRPC6 act confirm 152.5%
CCCCOc1ccc(CONS(=O)(=O)c2ccc(NC(C)=O)cc2)cc1Cl	none
COc1cccc(-c2cc(C(=O)N3CC4(C)CC3CC(C)(C)C4)no2)c1 (configuration not stated)	none
Cc1cc(/C=C2\NC(=S)N(C)C2=O)ccc1N1CCCC1	TRPC6 activator 34, TRPC4 agonist 49 | HEK293 MPD ctr-2 inactive | HEK293 MPD ctr 2-2 inactive | TRPC4 ctr mod 132% | TRPC4 ctr inh 2 inactive | TRPC6 inh conf inactive | TRPC6 act confirm 33%
